Assay results taken from ChEMBL document CHEMBL1671700, “Structure-activity analysis of vinylogous urea inhibitors of human immunodeficiency virus-encoded ribonuclease H” (Antimicrob Agents Chemother, 2010).
The source made the active and inactive calls. The calls are words filed in the database; no cut-off is given here.

Experiments:
[1] = biological target: T1, Human immunodeficiency virus type 1 reverse transcriptase (Human immunodeficiency virus 1, UniProt Q72547); assay: Inhibition of RNase H activity of HIV-1 HXB2 reverse transcriptase p66/p51 after 10 mins by fluorescence spectrophotometry
Method in brief: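 His-p66/His-p51 RT from HIV-1 HXB2, 250 ng, with 250 nM 18-nt 3′-fluorescein RNA annealed to 5′-dabsyl DNA. Hydrolysis started by adding hybrid. 37°C, fluorescence (ex 475/em 520 nm) read every minute for 10 min. Percent inhibition from initial rates, plotted against log concentration. Triplicate.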

[2] = system: Human immunodeficiency virus 1; assay: Antiviral activity against HIV-1 isolate RF infected in human CEM-SS cells assessed as inhibition of virus induced cytopathic effect by XTT assay; assay type: functional, organism-based; details: Human immunodeficiency virus 1, isolate RF
Method in brief: (§1)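 HIV-1 RF isolate in human T-cell line CEM-SS; XTT-based cell viability read-out following Weislow et al.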

[3] = Cytotoxicity against human CEM-SS cells by XTT assay; assay type: cell-based; method in brief: as §1
[4] = biological target: Human immunodeficiency virus type 1 reverse transcriptase (Human immunodeficiency virus 1) (UniProt Q72547); assay: Binding affinity to HIV-1 HXB2 reverse transcriptase p66/p51 assessed as changes in enzyme orientation on polypurine tract-containing RNA-DNA hybrid by FRET assay
Method in brief: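 Single-molecule FRET. Substrate: 21-nt PPT:D2 RNA-DNA primer annealed at 1.2:1 to a biotinylated 50-nt DNA template. Cy5 acceptor near the template 3′ end; Cy3 donor on the RNase H C terminus of p66. His-p66/His-p51 RT is from the HXB2 isolate. Inhibitor was added at 10 μM final.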

[5] = biological target: T1, Human immunodeficiency virus type 1 reverse transcriptase; assay: Inhibition of RNase H activity of HIV-1 reverse transcriptase
Method in brief: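 Recombinant His-p66/His-p51 RT (HXB2) was mixed with inhibitor in DMSO, then the reaction was started with 18-bp hybrid (3′-fluorescein RNA/5′-dabsyl DNA). Run at 37°C for 10 min, read ex 475/em 520 nm every minute. IC50 from initial-rate % inhibition vs log[inhibitor], triplicate.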

Reverse transcriptase = Reverse transcriptase (Human immunodeficiency virus 2, UniProt Q06347); assay: Inhibition of RNase H activity of HIV-2 reverse transcriptase
Sequence of Reverse transcriptase (Q06347 whole entry): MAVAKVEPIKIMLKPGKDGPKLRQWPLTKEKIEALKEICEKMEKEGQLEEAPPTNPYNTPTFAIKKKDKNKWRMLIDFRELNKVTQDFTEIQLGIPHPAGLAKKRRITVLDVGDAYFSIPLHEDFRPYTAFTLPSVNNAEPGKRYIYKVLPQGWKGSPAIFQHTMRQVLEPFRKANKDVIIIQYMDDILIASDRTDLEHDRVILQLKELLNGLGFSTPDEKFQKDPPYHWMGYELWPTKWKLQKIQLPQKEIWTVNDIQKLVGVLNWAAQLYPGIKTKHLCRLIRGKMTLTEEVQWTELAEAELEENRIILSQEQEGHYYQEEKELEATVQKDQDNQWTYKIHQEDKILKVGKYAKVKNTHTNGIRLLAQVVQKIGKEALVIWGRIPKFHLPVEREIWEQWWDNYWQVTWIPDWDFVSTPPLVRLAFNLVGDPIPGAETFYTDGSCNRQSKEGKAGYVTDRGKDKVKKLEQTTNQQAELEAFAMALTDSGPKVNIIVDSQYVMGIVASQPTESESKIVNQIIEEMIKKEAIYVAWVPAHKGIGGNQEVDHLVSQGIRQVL

[6] = biological target: Human immunodeficiency virus type 1 reverse transcriptase (Human immunodeficiency virus 1) (UniProt Q72547); assay: Binding affinity to HIV-1 HXB2 reverse transcriptase p66/p51 at increased temperature by Van't Hoff analysis
Method in brief: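 His-p66/His-p51 RT (4 nM) and RNA-DNA hybrid (250 nM) were run at 20, 25, 30 and 35°C. The reaction was started with substrate, incubated 30 min and quenched with EDTA. Product fluorescence was read, with quadruplicate dose-response curves at each temperature. Ki was fitted as v_i/v_o = 1/[1 + ([I]/Ki)], simple nontight-binding inhibition.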

[7] = biological target: Human immunodeficiency virus type 1 reverse transcriptase (Human immunodeficiency virus 1) (UniProt Q72547); assay: Inhibition of DNA-dependent DNA polymerase activity of HIV1 HXB2 reverse transcriptase p66/p51at 50 uM after 10 mins by fluorescence spectrophotometry
[8] = biological target: Human immunodeficiency virus type 1 reverse transcriptase (Human immunodeficiency virus 1) (UniProt Q72547); assay: Inhibition of RNase H activity of HIV-1 HXB2 reverse transcriptase p66/p51 preincubated with compound and RNA-DNA hybrid substrate followed by addition of magnesium ions
[9] = biological target: Human immunodeficiency virus type 1 reverse transcriptase (Human immunodeficiency virus 1) (UniProt Q72547); assay: Inhibition of RNase H activity of HIV-1 HXB2 reverse transcriptase p66/p51 pre-incubated with RNA-DNA hybrid followed by addition of compound and magnesium ions

Row | IC50 [1] [µM] | SMILES | also measured
1 | > 500 | COc1ccccc1NC(=O)c1c(NC(=O)Cc2ccccc2)sc2c1CCCCC2 | IC50 [2]: 54 µM; CC50 [3]: 141 µM
2 | 21 | Cc1sc(NC(=O)C2CC3CCC2C3)c(C(N)=O)c1C (centres undefined) | 
3 | 6.9 | NC(=O)c1c(NC(=O)COc2ccccc2)sc2c1CCCCC2 | 
4 | > 500 | NC(=O)c1c(N)sc2c1CCCCCC2 | 
5 | > 500 | CCOc1ccc(NC(=O)c2c(NC(=O)c3ccccc3)sc3c2CCCCC3)cc1 | 
6 | 5.1 | Cc1sc(NC(=O)c2ccc3c(c2)OCO3)c(C(N)=O)c1C | IC50 [2]: 19 µM; CC50 [3]: 38 µM
7 |  | CC(C)c1ccc(O)c(=O)c(O)c1 [BETA-THUJAPLICINOL] | IC50 [5]: 0.25 µM; IC50 (Reverse transcriptase): 0.25 µM; Activity [6]: inactive
8 | > 500 | Cc1ccc(NC(=O)c2c(NC(=O)c3ccccc3F)sc3c2CCCCC3)cc1 | 
9 | 1.7 | Cc1sc(NC(=O)c2ccc(Br)o2)c(C(N)=O)c1C | 
10 | 27.3 | Cc1sc(NC(=O)C2CCCO2)c(C(N)=O)c1C (centres undefined) | 
11 | > 100 | Cc1sc2nc(-c3ccccc3)[nH]c(=O)c2c1C | 
12 | > 500 | O=C(Nc1sc2c(c1C(=O)Nc1cccc3ccccc13)CCCCC2)c1ccccc1F | 
13 | > 500 | NC(=O)c1c(N)sc2c1CCC2 | 
14 | > 500 | Cc1cc(Cl)ccc1CCC(=O)Nc1sc(C)c(C)c1C(N)=O | 
15 | 2.9 | Cc1onc(-c2ccccc2)c1C(=O)Nc1sc(C)c(C)c1C(N)=O | 
16 | 3.4 | Cc1sc(NC(=O)c2ccco2)c(C(N)=O)c1C | 
17 | 14 | NC(=O)c1c(N)sc2c1CCCC2 | 
18 | > 100 | COc1ccc(-c2nc3sc(C)c(C)c3c(=O)[nH]2)cc1 | 
19 | > 500 | Cc1sc(N)c(C(N)=O)c1C | 
20 |  | NC(=O)c1c(N)sc2c1CCCCC2 | inhibition [8]: Active; inhibition [9]: inactive; IC50 [2]: 4.3 µM; CC50 [3]: 19.9 µM; Activity [6]: inactive; Activity [4]: Active
21 | > 500 | NC(=O)c1ccsc1N | 
22 | 2.8 | Cc1ccc(C(=O)Nc2sc(C)c(C)c2C(N)=O)cc1 | 
23 | 4.2 | CCOc1ccc(NC(=O)c2c(NC(=O)c3ccco3)sc3c2CCCCC3)cc1 | 

Row | SMILES | IC50 [1] [µM] | also measured
24 | Cc1sc(NC(=O)c2cccc([N+](=O)[O-])c2)c(C(N)=O)c1C | 1.3 | Activity [4]: Active
25 | Cc1sc2nc(-c3ccc([N+](=O)[O-])cc3)[nH]c(=O)c2c1C | 0.85 | Activity [4]: Active; inhibition [7]: inactive
